Columns and labels:
[1] = Cytotoxicity against Chinese hamster ovary cells; format: cell-based, Cricetulus griseus
Procedure, shortened: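 Cells were then exposed to graded drug concentrations for 48 h at 37 °C, 5% CO2. MTT (1 mg/mL in PBS) was added for 3 h, and formazan was dissolved in DMSO and read at 570/630 nm. IC50 came from nonlinear regression versus drug-free wells.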

Plasmodium falciparum [2] = assay: Accumulation coefficient of chloroquine at 1 um-10 uM of DEEA against Plasmodium falciparum W2;Range is from 14-15; format: functional
Procedure, shortened: (§1)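 W2 infected erythrocytes were suspended in RPMI 1640 with 25 mM HEPES and 25 mM NaHCO3 (2% parasitemia, 2% hematocrit). They were mixed over silicone oil with buffer holding [3H]CQ (26 Ci/mmol) plus DEEA at 1 or 10 μM. Incubation was 1 h at 37 °C under 10% O2/6% CO2/84% N2, followed by 1 min centrifugation. Ratio = parasite [3H]CQ (infected minus uninfected cells) / same-volume buffer.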

[3] = Dissociation constant (pKa); format: physicochemical
Plasmodium falciparum [4] = assay: In vitro inhibitory activity against multidrug-resistant Plasmodium falciparum W2 Indochina; format: functional, organism-based; settings: Plasmodium falciparum
Procedure, shortened: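 Clone W2 (Indochina), sorbitol-synchronized, was grown in RPMI 1640 with 10% human serum, 25 mM HEPES and 25 mM NaHCO3, at final parasitemia 0.5% and hematocrit 1.5%. The drug was present for 48 h at 37 °C under 10% O2/6% CO2/84% N2. Growth was read as 3H-hypoxanthine uptake (1 μCi/well). IC50 came from nonlinear regression of log-dose/response as the geometric mean with 95% CI.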

[5] = Partition coefficient (logP); format: physicochemical; settings: octanol/water; read-out: logP
Plasmodium falciparum [6] = assay: Percent reversal against Plasmodium falciparum W2 at 1 uM DEEA; format: functional
[7] = Partition coefficient (logD7.0); format: physicochemical; settings: octanol/water, pH 7; read-out: logD
[8] = In vitro hemolytic concentration on uninfected erythrocytes.; format: functional, Homo sapiens
Procedure, shortened: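 Washed A+ human erythrocytes were held at 1.5% hematocrit in RPMI 1640 with 10% human serum, 25 mM HEPES and 25 mM NaHCO3. Drug (2 mM to 1 μM final, triplicate) was added for 42 h at 37 °C under 10% O2/6% CO2. Released hemoglobin in supernatant was measured with TMB/H2O2 at 455 nm. HC50 is relative to 5% saponin lysis, by nonlinear regression.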

Plasmodium falciparum [9] = assay: Accumulation coefficient of chloroquine at 1 uM -10 uM of DEEA against Plasmodium falciparum W2; Range is from 15-101; format: functional; procedure, shortened: as §1
Plasmodium falciparum [10] = assay: Concentration required to reduce chloroquine IC50 by 50%; format: functional, organism-based; settings: Plasmodium falciparum
Procedure, shortened: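 Synergy isotopic microtest on sorbitol-synchronized W2 (Indochina) and 3D7 in RPMI 1640 with 10% human serum, HEPES/NaHCO3, parasitemia 0.5%, hematocrit 1.5%. CQ was combined with subinhibitory fixed DEEA concentrations, and 3H-hypoxanthine was added for 48 h at 37 °C under 10% O2/6% CO2/84% N2. Reversal IC50 is the DEEA concentration halving CQ IC50, found by nonlinear regression of log-dose/IC50.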

Plasmodium falciparum [11] = assay: Accumulation coefficient of chloroquine at 1 uM-10 uM of DEEA against Plasmodium falciparum W2; Range is from 16-71; format: functional; procedure, shortened: as §1
Plasmodium falciparum [12] = assay: Accumulation coefficient of chloroquine at 1 uM-10 uM of DEEA against Plasmodium falciparum W2; Range is from 19-23; format: functional; procedure, shortened: as §1
Plasmodium falciparum [13] = assay: Accumulation coefficient of chloroquine at 1 uM-10 uM of DEEA against Plasmodium falciparum W2; format: functional; procedure, shortened: as §1
Plasmodium falciparum [14] = assay: Percent reversal against Plasmodium falciparum W2 at 1 uM DEEA
Plasmodium falciparum [15] = assay: Accumulation coefficient of chloroquine at 1 uM-10 uM of DEEA against Plasmodium falciparum W2; Range is from 62-63; format: functional
Plasmodium falciparum [16] = assay: Accumulation coefficient of chloroquine at 1 uM-10 uM of DEEA against Plasmodium falciparum W2; Range is from 18-16; format: functional

SMILES | Cytotoxicity [1] [µM] | Accumulation coefficient (Plasmodium falciparum [2]) | pKa [3] | IC50 (Plasmodium falciparum [4]) [µM] | logP [5] | Reversal (Plasmodium falciparum [6]) [%] | logD [7] | HC50 [8] [µM] | Accumulation coefficient (Plasmodium falciparum [9]) | IC50 (Plasmodium falciparum [10]) [µM] | Accumulation coefficient (Plasmodium falciparum [11]) | Accumulation coefficient (Plasmodium falciparum [12]) | Accumulation coefficient (Plasmodium falciparum [13]) | Reversal (Plasmodium falciparum [14]) [%] | Accumulation coefficient (Plasmodium falciparum [15]) | Accumulation coefficient (Plasmodium falciparum [16])
CC1C2c3ccccc3C(c3ccccc32)C1C(=O)Nc1ccccn1 (stereo unspecified) | 205 | 15 | 5.27 | 302 | 4.17 | 0 | 4.16 | 1827 | – | – | – | – | – | – | – | –
CC1C2c3ccccc3C(c3ccccc32)C1C(=O)Nc1ccncc1 (stereo unspecified) | > 500 | – | 5.27 | 833 | 3.85 | 21 | 3.85 | >2000 | 101 | 1490 | – | – | – | – | – | –
CN(C)CCNC1CC2c3ccccc3C1c1ccccc12 (stereo unspecified) | 695 | – | 9.48 | 8 | 3.17 | 63 | -1.5 | 644 | – | 0.8 | 71 | – | – | – | – | –
CC1C2c3ccccc3C(c3ccccc32)C1C(=O)/N=C/N(C)C (stereo unspecified) | > 2000 | – | – | 51 | 3.26 | 0 | 3.26 | >2000 | – | 40 | – | 23 | – | – | – | –
CC1C2c3ccccc3C(c3ccccc32)C1C(N)=O (stereo unspecified) | > 2000 | – | -0.89 | 41 | 2.89 | – | 2.89 | >2000 | – | 20 | – | – | 22 | 0 | – | –
CCOC(=O)C1C2c3ccccc3C(c3ccccc32)C1N(C)C (stereo unspecified) | > 2000 | – | 7.48 | 34 | 3.6 | 0 | 3 | >2000 | – | 3.1 | – | – | – | – | 63 | –
CN(C)C1C2c3ccccc3C(c3ccccc32)C1C(=O)O (stereo unspecified) | > 2000 | – | 8.3 | > 50 | 2.7 | 0 | 0.1 | >2000 | – | > 100 | – | – | – | – | – | 18

Source: ChEMBL document CHEMBL1135512 (J Med Chem, 2002)
